The text below walks through data of article PMC8349901 (Journal of Peptide Science, 2021).

Structures are written as SMILES. Non-standard residues stand in square brackets, D forms with d. Residues, ends and D or L forms follow the SMILES beside them. Bip = N[C@@H](Cc1ccc(-c2ccccc2)cc1)C(=O)O

For series [1] the following is noted: amino acid; glycine defined as 0; higher π = more hydrophobic; cited from earlier work.
Series [2] in a line: Negative-stain TEM of self-assembled nanoribbon morphology. The format is physicochemical. As to conditions: 0.2 mM peptide, 5% HFIP/water, average of at least 100 measurements; for Nanoribbon width: pH 3–4, room temperature. The method, boiled down:
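Peptide, quantified by HPLC peak area against amino-acid-analysis-calibrated curves, dissolved in HFIP and diluted with water to 0.2 mM (5% HFIP, pH 3–4 from residual TFA). Vortexed 1 min, sonicated 5 min. Assembled sample applied to carbon-coated copper grids for 30 s, blotted, stained 2 min with 5% uranyl acetate, and water-washed. Imaged at 80 kV. Dimensions averaged over ≥100 distinct fibrils.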

Series [3] in a line: Self-assembly kinetics by circular dichroism over 24 h. In kind it is physicochemical. The conditions noted are these: CD at 0, 1, 2, 4, 12, 24 h; 0.2 mM peptide, 5% HFIP/water, 25°C. In short, it runs like this: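 Lyophilized peptide, quantified by 215-nm HPLC calibration tied to amino acid analysis, was dissolved in HFIP, then water was added (pH 3–4 from residual TFA). Solutions were vortexed for 1 min and sonicated for 5 min. Spectra were scanned from 260 to 190 nm in a 0.1-mm quartz cell with 1.0-nm step, 1.0-nm bandwidth and 3 s per step, starting immediately after preparation.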
(In general: Circular dichroism is the unequal absorption of left and right circularly polarised light.)

Consider `N[C@@H](CCc1ccccc1)C(=O)O` [Hph, homophenylalanine], for which, in series [1], the “partition coefficient (π) between octanol and water relative to glycine” value is listed as 2.10.

With `CC(=O)N[C@@H](Cc1ccccc1)C(=O)N[C@@H](CCCCN)C(=O)N[C@@H](Cc1ccccc1)C(=O)N[C@@H](CCC(=O)O)C(=O)N[C@@H](Cc1ccccc1)C(=O)N[C@@H](CCCCN)C(=O)N[C@@H](Cc1ccccc1)C(=O)N[C@@H](CCC(=O)O)C(N)=O` [Peptide 1, Ac‐(FKFE)2‐NH2], the Nanoribbon width in series [2] was 8.8 ± 0.8 nm. The compound further had a Helical pitch in series [2] (left-handed helical nanoribbons) of 19.1 ± 1.3 nm.

With `CC(=O)N[C@@H](Cc1c[nH]c2ccccc12)C(=O)N[C@@H](CCCCN)C(=O)N[C@@H](Cc1c[nH]c2ccccc12)C(=O)N[C@@H](CCC(=O)O)C(=O)N[C@@H](Cc1c[nH]c2ccccc12)C(=O)N[C@@H](CCCCN)C(=O)N[C@@H](Cc1c[nH]c2ccccc12)C(=O)N[C@@H](CCC(=O)O)C(N)=O` [Peptide 3, Ac‐(WKWE)2‐NH2] (Ac-WKWEWKWE-NH2), the Nanoribbon width in series [2] was 7.3 ± 1.6 nm. The “evolution of CD signal over 24 h (self-assembly kinetics)” value (“evolution of CD signal over 24 h” below) in series [3] is given as “occurring over 24 h”.

`CC(=O)N[C@@H](Cc1ccc(-c2ccccc2)cc1)C(=O)N[C@@H](CCCCN)C(=O)N[C@@H](Cc1ccc(-c2ccccc2)cc1)C(=O)N[C@@H](CCC(=O)O)C(=O)N[C@@H](Cc1ccc(-c2ccccc2)cc1)C(=O)N[C@@H](CCCCN)C(=O)N[C@@H](Cc1ccc(-c2ccccc2)cc1)C(=O)N[C@@H](CCC(=O)O)C(N)=O` [Peptide 6, Ac‐(BipKBipE)2‐NH2] (Ac-[Bip]K[Bip]E[Bip]K[Bip]E-NH2) had a Nanoribbon width in series [2] of 5.5 ± 0.9 nm. Moreover, in series [3], the “evolution of CD signal over 24 h” value is “no effect on evolution of signal intensity over time”.

Consider `CC(=O)N[C@@H](Cc1ccc(-c2ccccc2)cc1)C(=O)N[C@@H](CCCCN)C(=O)N[C@@H](Cc1ccccc1)C(=O)N[C@@H](CCC(=O)O)C(=O)N[C@@H](Cc1ccccc1)C(=O)N[C@@H](CCCCN)C(=O)N[C@@H](Cc1ccccc1)C(=O)N[C@@H](CCC(=O)O)C(N)=O` [Peptide 9, Ac‐BipKFEFKFE‐NH2] (Ac-[Bip]KFEFKFE-NH2), for which the Nanoribbon width in series [2] is given as 2.9 ± 0.5 nm. Besides, the “evolution of CD signal over 24 h” value in series [3] is “intensified dramatically over 24 h”.

Turning to `N[C@@H](Cc1ccccc1)C(=O)O` [Phe, phenylalanine], the “partition coefficient (π) between octanol and water relative to glycine” value in series [1] was 1.79.

Consider `N[C@@H](Cc1c[nH]c2ccccc12)C(=O)O` [Trp, tryptophan], for which the “partition coefficient (π) between octanol and water relative to glycine” value in series [1] was 2.25.
